pIC50, pKd, pKi: −log10 of the molar value. Calls of active or inactive are those of the source. The rule behind the calls is not given here.
Tests used:
[1] = molecular target: Fibroblast growth factor 1 (Homo sapiens, UniProt P05230); assay: Binding affinity to FGF-1 by surface plasmon resonance assay
Outline: (§1)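 Solution-affinity SPR on heparin-coated CM4 chips. FGF-1 measured in HBS-EP (10 mM HEPES pH 7.4, 150 mM NaCl, 3.0 mM EDTA, 0.005% polysorbate 20); FGF-2 measured in HBS-EP with 300 mM NaCl. Kd is the average of at least duplicate measurements ± SD.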

[2] = molecular target: Fibroblast growth factor 2 (Homo sapiens, UniProt P09038); assay: Binding affinity to FGF-2 by surface plasmon resonance assay; outline: as §1
Sequence of Fibroblast growth factor 2 (P09038 143-288 limits assumed): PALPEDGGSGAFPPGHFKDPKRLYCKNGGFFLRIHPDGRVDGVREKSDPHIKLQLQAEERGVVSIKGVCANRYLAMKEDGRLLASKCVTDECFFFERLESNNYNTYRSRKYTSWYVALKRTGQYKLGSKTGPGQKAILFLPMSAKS

[3] = molecular target: T1, Heparanase (Homo sapiens, UniProt Q9Y251); assay: Inhibition of human recombinant heparanase after 2 to 24 hrs by WST1 dye based fondaparinux assay
T1 sequence (Q9Y251 whole entry): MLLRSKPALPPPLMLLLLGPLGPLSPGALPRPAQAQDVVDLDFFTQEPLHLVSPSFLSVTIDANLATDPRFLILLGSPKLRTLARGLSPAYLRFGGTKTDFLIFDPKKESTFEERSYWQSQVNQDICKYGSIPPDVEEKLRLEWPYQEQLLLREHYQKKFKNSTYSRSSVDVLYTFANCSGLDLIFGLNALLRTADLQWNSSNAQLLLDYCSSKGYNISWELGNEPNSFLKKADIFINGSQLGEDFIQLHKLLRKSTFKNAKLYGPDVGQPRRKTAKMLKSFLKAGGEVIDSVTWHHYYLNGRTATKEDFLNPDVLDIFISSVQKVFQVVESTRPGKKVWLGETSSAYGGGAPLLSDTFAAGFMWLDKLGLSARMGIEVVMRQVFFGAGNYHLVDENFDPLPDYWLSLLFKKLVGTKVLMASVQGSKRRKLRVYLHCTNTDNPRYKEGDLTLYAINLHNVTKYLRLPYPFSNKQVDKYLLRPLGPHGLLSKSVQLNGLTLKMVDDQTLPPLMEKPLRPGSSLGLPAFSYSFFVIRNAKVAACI

[4] = system: HUVEC; assay: Antiangiogenic activity in FGF1-stimulated HUVEC cells after 72 hrs by CellTiter assay; type: functional, cell-based; details: Homo sapiens
[5] = system: HUVEC; assay: Antiangiogenic activity in FGF2-stimulated HUVEC cells after 72 hrs by CellTiter assay; type: functional, cell-based; details: Homo sapiens
[6] = system: HUVEC; assay: Antiangiogenic activity in VEGF-stimulated HUVEC cells after 72 hrs by CellTiter assay; type: functional, cell-based; details: Homo sapiens
[7] = system: HMVEC; assay: Antiangiogenic activity in FGF1-stimulated HMVEC cells after 72 hrs by CellTiter assay; type: functional, cell-based; details: Homo sapiens
[8] = system: HMVEC; assay: Antiangiogenic activity in FGF2-stimulated HMVEC cells after 72 hrs by CellTiter assay; type: functional, cell-based; details: Homo sapiens
[9] = system: HMVEC; assay: Antiangiogenic activity in VEGF-stimulated HMVEC cells after 72 hrs by CellTiter assay; type: functional, cell-based; details: Homo sapiens
[10] = system: Plasma; assay: Anticoagulant activity in pooled human plasma assessed as activated partial thromboplastin time at 0.1 mg/ml; type: ADME, cell-free
Outline: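 APTT of pooled normal human plasma measured with compound at 0–100 μg/mL in PBS on a ball coagulameter, using unfractionated heparin as the reference. Normal range 26–36 s; coefficient of variation 2% at 36 s and 5–7% at 90 s or above. Values are the mean of two determinations.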

[11] = system: Plasma; assay: Anticoagulant activity in pooled human plasma assessed as prolongation of the recalcification time at 0.1 mg/ml by Heptest assay; type: ADME, cell-free
Outline: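 Heptest clotting time in pooled normal human plasma; normal range 13–20 s. Values are the mean of two determinations.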

[12] = molecular target: Vascular endothelial growth factor A (Homo sapiens) (UniProt P15692); assay: Binding affinity to VEGF by surface plasmon resonance assay

Sequence of Fibroblast growth factor 1 (P05230 whole entry): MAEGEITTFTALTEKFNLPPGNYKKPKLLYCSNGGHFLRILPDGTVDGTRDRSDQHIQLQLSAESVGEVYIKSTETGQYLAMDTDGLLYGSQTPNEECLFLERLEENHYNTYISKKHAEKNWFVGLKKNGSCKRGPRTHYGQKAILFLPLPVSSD

Row | SMILES | pKd [1] | pKd [2] | pKi [3] | pIC50 [4] | pIC50 [5] | pIC50 [6] | Activity [7] | Activity [8] | Activity [9] | APTT [10] [s] | Time [11] [s] | pKd [12]
1 | CC(C)CCC[C@@H](C)[C@H]1CC[C@H]2[C@@H]3CC[C@H]4C[C@@H](O[C@@H]5O[C@H](COS(=O)(=O)[O-])[C@@H](O[C@H]6O[C@H](COS(=O)(=O)[O-])[C@@H](O[C@H]7O[C@H](COS(=O)(=O)[O-])[C@@H](OS(=O)(=O)[O-])[C@H](OS(=O)(=O)[O-])[C@H]7OS(=O)(=O)[O-])[C@H](OS(=O)(=O)[O-])[C@H]6OS(=O)(=O)[O-])[C@H](OS(=O)(=O)[O-])[C@H]5OS(=O)(=O)[O-])CC[C@]4(C)[C@H]3CC[C@]12C.[Na+].[Na+].[Na+].[Na+].[Na+].[Na+].[Na+].[Na+].[Na+].[Na+] | 7.61 | 6.26 | 8.04 | 5.60 | 5.64 | 5.80 | Active | Active | Active | 51.6 | 29.2 | 6.72
2 | CC(C)CCC[C@@H](C)[C@H]1CC[C@H]2[C@@H]3CC[C@H]4C[C@@H](O[C@@H]5O[C@H](COS(=O)(=O)[O-])[C@@H](O[C@@H]6O[C@H](COS(=O)(=O)[O-])[C@@H](OS(=O)(=O)[O-])[C@H](OS(=O)(=O)[O-])[C@H]6OS(=O)(=O)[O-])[C@H](OS(=O)(=O)[O-])[C@H]5OS(=O)(=O)[O-])CC[C@]4(C)[C@H]3CC[C@]12C.[Na+].[Na+].[Na+].[Na+].[Na+].[Na+].[Na+] | 6.06 | 5.70 |  | 5.22 | 5.25 | 5.25 | Active | Active | Active | 38.8 | 25.3 | 5.87
3 | CC(C)CCC[C@@H](C)[C@H]1CC[C@H]2[C@@H]3CC[C@H]4C[C@@H](O[C@H]5O[C@H](COS(=O)(=O)[O-])[C@@H](OS(=O)(=O)[O-])[C@H](OS(=O)(=O)[O-])[C@@H]5O[C@H]5O[C@H](COS(=O)(=O)[O-])[C@@H](OS(=O)(=O)[O-])[C@H](O[C@H]6O[C@H](COS(=O)(=O)[O-])[C@@H](OS(=O)(=O)[O-])[C@H](OS(=O)(=O)[O-])[C@@H]6OS(=O)(=O)[O-])[C@@H]5OS(=O)(=O)[O-])CC[C@]4(C)[C@H]3CC[C@]12C.[Na+].[Na+].[Na+].[Na+].[Na+].[Na+].[Na+].[Na+].[Na+].[Na+] | 7.73 | 6.20 | 8.19 | 5.36 | 5.64 | 6.00 | Active | Active | Active | 50.7 | 27.3 | 6.50
4 | CC(C)CCC[C@@H](C)[C@H]1CC[C@H]2[C@@H]3CC[C@H]4C[C@@H](OCc5cn([C@@H]6O[C@H](COS(=O)(=O)[O-])[C@@H](O[C@@H]7O[C@H](COS(=O)(=O)[O-])[C@H](OS(=O)(=O)[O-])[C@H](OS(=O)(=O)[O-])[C@H]7OS(=O)(=O)[O-])[C@H](OS(=O)(=O)[O-])[C@H]6OS(=O)(=O)[O-])nn5)CC[C@]4(C)[C@H]3CC[C@]12C.[Na+].[Na+].[Na+].[Na+].[Na+].[Na+].[Na+] | 6.21 | 5.74 | 7.52 | 5.57 | 5.61 | 5.58 | Active | Active | Active | 39.6 | 25.3 | 5.80
5 | CC(C)CCC[C@@H](C)[C@H]1CC[C@H]2[C@@H]3CC[C@H]4C[C@@H](O[C@@H]5O[C@H](COS(=O)(=O)[O-])[C@@H](O[C@H]6O[C@H](COS(=O)(=O)[O-])[C@@H](OS(=O)(=O)[O-])[C@H](OS(=O)(=O)[O-])[C@H]6OS(=O)(=O)[O-])[C@H](OS(=O)(=O)[O-])[C@H]5OS(=O)(=O)[O-])CC[C@]4(C)[C@H]3CC[C@]12C.[Na+].[Na+].[Na+].[Na+].[Na+].[Na+].[Na+] | 6.25 | 5.66 |  | 5.40 | < 5.00 | 5.28 | Active | Active | Active | 38.6 | 23.9 | 5.92
6 | CC(C)CCC[C@@H](C)[C@H]1CC[C@H]2[C@@H]3CC[C@H]4C[C@@H](O[C@H]5O[C@H](COS(=O)(=O)[O-])[C@@H](OS(=O)(=O)[O-])[C@H](OS(=O)(=O)[O-])[C@@H]5OS(=O)(=O)[O-])CC[C@]4(C)[C@H]3CC[C@]12C.[Na+].[Na+].[Na+].[Na+] |  | < 5.52 |  | 5.66 | 5.54 | 5.65 | Active | Active | Active | 36.1 | 23.9 | 5.52
7 | CCCCCCCCCCCCCCCCCC(=O)NCCCO[C@@H]1O[C@H](COS(=O)(=O)[O-])[C@@H](O[C@H]2O[C@H](COS(=O)(=O)[O-])[C@@H](O[C@H]3O[C@H](COS(=O)(=O)[O-])[C@@H](OS(=O)(=O)[O-])[C@H](OS(=O)(=O)[O-])[C@H]3OS(=O)(=O)[O-])[C@H](OS(=O)(=O)[O-])[C@H]2OS(=O)(=O)[O-])[C@H](OS(=O)(=O)[O-])[C@H]1OS(=O)(=O)[O-].[Na+].[Na+].[Na+].[Na+].[Na+].[Na+].[Na+].[Na+].[Na+].[Na+] |  |  |  |  |  |  | Active | Active | Active | 51.1 | 24.9 | 6.42
8 | CC(C)CCC[C@@H](C)[C@H]1CC[C@H]2[C@@H]3CC[C@H]4C[C@@H](O[C@H]5O[C@H](COS(=O)(=O)[O-])[C@@H](OS(=O)(=O)[O-])[C@H](OS(=O)(=O)[O-])[C@@H]5O[C@H]5O[C@H](COS(=O)(=O)[O-])[C@@H](OS(=O)(=O)[O-])[C@H](OS(=O)(=O)[O-])[C@@H]5OS(=O)(=O)[O-])CC[C@]4(C)[C@H]3CC[C@]12C.[Na+].[Na+].[Na+].[Na+].[Na+].[Na+].[Na+] |  |  |  | < 5.00 | 5.65 | 5.74 | Active | Active | Active | 40.6 | 25.5 | 5.89
9 | CC(C)CCC[C@@H](C)[C@H]1CC[C@H]2[C@@H]3CC[C@H]4C[C@@H](OCc5cn([C@@H]6O[C@H](COS(=O)(=O)[O-])[C@@H](O[C@H]7O[C@H](COS(=O)(=O)[O-])[C@@H](OS(=O)(=O)[O-])[C@H](OS(=O)(=O)[O-])[C@H]7OS(=O)(=O)[O-])[C@H](OS(=O)(=O)[O-])[C@H]6OS(=O)(=O)[O-])nn5)CC[C@]4(C)[C@H]3CC[C@]12C.[Na+].[Na+].[Na+].[Na+].[Na+].[Na+].[Na+] |  |  |  | 5.39 | 5.38 | 5.95 | Active | Active | Active | 40.3 | 26.7 | 5.71
